Assay results reported in ChEMBL document CHEMBL2157864, “Microwave-assisted synthesis of hydroxyphenyl nitrones with protective action against oxidative stress” (Eur J Med Chem, 2012).
Active and inactive are the calls of the source. The calls are words filed in the database; no cut-off is given here.

Experiments:
[1] = Permeability of the compound after 4 hrs by PAMPA assay; type: ADME; conditions: read-out: permeability
[2] = Antioxidant activity against peroxyl radical production assessed as trolox equivalent by ORAC assay; type: functional
Outline: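 Oxygen radical absorbance capacity assay, fluorescein as fluorescent probe, peroxyl radical scavenging; expressed as μmol Trolox equivalents per μmol compound, mean of n = 3 ± SD.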

[3] = Cytotoxicity against rat primary microglia cells at 10 uM after 24 hrs by MTT assay; type: cell-based
Outline: (§1)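 Rat primary astrocyte or microglia cultures exposed 24 h to compound (10 μM); cytotoxicity assessed in vitro.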

[4] = test system: SH-SY5Y; assay: Cytotoxicity against human SH-SY5Y cells at 10 to 100 uM after 24 hrs by MTT assay; type: cell-based
Outline: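 SH-SY5Y human neuroblastoma cells exposed to compound (10–100 μM) for 24 h; viability by MTT assay.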

[5] = test system: Astrocyte; assay: Antiinflammatory activity in rat primary astrocytes assessed as inhibition of LPS-induced nitrite production at 10 uM incubated for 1 hr prior to LPS-challenge measured after 24 hrs by Greiss method; type: functional, cell-based
Outline: (§2)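 Rat primary glial cultures (microglia or astrocytes) pre-incubated 1 h with compound, then 24 h with LPS (10 μg/mL); nitrite in culture medium measured by Griess reaction. Means ± SD of three experiments.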

[6] = test system: Microglia; assay: Antiinflammatory activity in rat primary microglia cells assessed as inhibition of LPS-induced nitrite production at 10 uM incubated for 1 hr prior to LPS-challenge measured after 24 hrs by Greiss method; type: functional; outline: as §2
[7] = Cytotoxicity against rat primary astrocytes at 10 uM after 24 hrs by MTT assay; type: cell-based; conditions: astrocyte; outline: as §1
[8] = test system: SH-SY5Y; assay: Neuroprotective activity against SIN1-induced toxicity in human SH-SY5Y cells at 50 to 500 uM after 24 hrs by MTT assay; type: functional, cell-based
Outline: (§3)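 SH-SY5Y cells pre-incubated 1 h with compound, then challenged with SIN-1 (0.5 mM; ONOO⁻ generation about 9 μM per minute by DHR method) or vehicle; viability by MTT assay. Mean ± SD, three independent experiments.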

[9] = test system: SH-SY5Y; assay: Neuroprotective activity against 6OHDA-induced toxicity in human SH-SY5Y cells assessed as cell viability at 10 uM after 24 hrs by MTT assay (reference value: 75%); type: functional; conditions: read-out: Activity
[10] = Antioxidant activity against peroxynitrite assessed as inhibition of alpha-synuclein aggregate formation at 50 uM by Western blot analysis; type: functional
Outline: (§4)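 α-Synuclein (5 μM) exposed to authentic ONOO⁻ (200 μM) with compound (50 μM) or 1% DMSO; 12% SDS-PAGE, western blot with anti-αS and anti-3-nitrotyrosine antibodies; densitometry of anti-nitrotyrosine blots used for dose-response. Reverse-addition ONOO⁻ control included.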

[11] = Antioxidant activity against peroxynitrite assessed as inhibition of cytochrome c nitration by Western blot analysis; type: functional
Outline: (§5)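 RNase A or cytochrome c (5 μM) treated with authentic ONOO⁻ (200 μM) in presence of compound; 12% SDS-PAGE and western blot probed with anti-3-nitrotyrosine antibody.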

[12] = Antioxidant activity against peroxynitrite assessed as inhibition of alpha-synuclein nitration at 50 uM by Western blot analysis; type: functional; outline: as §4
[13] = Antioxidant activity against peroxynitrite assessed as inhibition of RNAse nitration by Western blot analysis; type: functional; outline: as §5
[14] = test system: SH-SY5Y; assay: Neuroprotective activity against SIN1-induced toxicity in human SH-SY5Y cells assessed as cell viability at 500 uM after 24 hrs by MTT assay relative to control; type: functional; conditions: read-out: Activity; outline: as §3
[15] = test system: SH-SY5Y; assay: Neuroprotective activity against SIN1-induced toxicity in human SH-SY5Y cells assessed as cell viability at 100 uM after 24 hrs by MTT assay relative to control; type: functional; conditions: read-out: Activity; outline: as §3
[16] = test system: SH-SY5Y; assay: Neuroprotective activity against SIN1-induced toxicity in human SH-SY5Y cells after 24 hrs by MTT assay; type: functional, cell-based; outline: as §3
[17] = Antioxidant activity against CO3 radical production by Western blot analysis; type: functional
[18] = Antioxidant activity against OH radical production by Western blot analysis; type: functional
[19] = Antioxidant activity against NO2 radical assessed as mono nitreated derivative formation at 50 uM by mass spectroscopic analysis; type: functional
Outline: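 Compound (50 μM) preincubated with excess NaNO₂ (4 mM), converting •OH to •NO₂, then 500 μM ONOO⁻ in 50 mM potassium phosphate, pH 7.4; products analysed by chromatography with mass spectrometry, tracking nitrated-product peak.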

[20] = Antioxidant activity against NO2 radical production by Western blot analysis; type: functional
[21] = Antioxidant activity against peroxynitrite assessed as inhibition of alpha-synuclein nitration by Western blot analysis; type: functional; outline: as §4
[22] = Antioxidant activity against peroxynitrite radical at 50 uM by mass spectroscopic analysis; type: functional
Outline: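 Compound (50 μM) reacted with 500 μM ONOO⁻ in 50 mM potassium phosphate, pH 7.4, without NaNO₂; reaction products resolved chromatographically and characterised by mass spectrometry.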

Structure (SMILES)	Papp at 4 h [1]	Activity [2]	Activity [3]	Activity [4]	inhibition [5]	inhibition [6]	Activity [7]	viability at 10 µM [9]	other results
CN1C(C(=O)Nc2ccccn2)=C(O)c2ccccc2S1(=O)=O [PIROXICAM]	1.6 ×10⁻⁶ cm/s								
CC(C)(C)/[N+]([O-])=C/c1ccccc1O	37.5 ×10⁻⁶ cm/s	2.6 equiv	Non-toxic	Non-toxic	Active	Active	Non-toxic	100%	Activity [8]: inactive
CC(C)(C)c1cc(/C=[N+](\[O-])C(C)(C)C)cc(C(C)(C)C)c1O	10.2 ×10⁻⁶ cm/s	2 equiv	Non-toxic	Non-toxic	Active	Active	Non-toxic	100%	inhibition [10]: Active; inhibition [11]: Active; inhibition [12]: Active; inhibition [13]: Active; Activity [8]: inactive
CNCCCN1c2ccccc2CCc2ccccc21 [DESIPRAMINE]	14.4 ×10⁻⁶ cm/s								
CC(C)(C)/[N+]([O-])=C/c1ccccc1		0.014 equiv							
CC(C)(C)/[N+]([O-])=C/c1ccc(O)cc1	0.2 ×10⁻⁶ cm/s	3.2 equiv	Non-toxic	Non-toxic	Active	Active	Non-toxic	100%	viability at 500 µM [14]: 100%; inhibition [10]: Active; inhibition [11]: Active; viability at 100 µM [15]: 91%; inhibition [12]: Active; Activity [16]: Dose-dependent effect; Activity [17]: Active; Activity [18]: Active; inhibition [13]: Active; Activity [19]: Active; Activity [20]: Active; inhibition [21]: Dose-dependent effect; Activity [22]: Active
CCn1cc(C(=O)O)c(=O)c2cc(F)c(N3CCNCC3)nc21 [ENOXACIN]	1.7 ×10⁻⁶ cm/s								
